The test system of series [1] is Trypanosoma cruzi. The series can be described thus: Antitrypanosomal activity against bloodstream trypomastigote stage of Trypanosoma cruzi Y infected in monkey LLC-MK2 cells assessed as reduction in parasite motility measured after 24 hrs by neubauer chamber method. In kind it is functional, organism-based. Conditions: LLC-MK2, 24 h. The gist of the method:
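Y strain trypomastigotes from LLC-MK2 supernatants, 4x10^5/well, incubated 24 h at 37°C, 5% CO2 with five concentrations; viable parasites counted by motility in Neubauer chamber. Inhibition versus untreated cultures; IC50 by non-linear regression; benznidazole reference.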

Series [2] can be described thus: Solubility of the compound in pH 5.5 sodium acetate buffer at 10 uM. Conditions: pH 5.5, 10 µM.
The nature of series [3]: Cytotoxicity against rat H9c2 cells assessed as reduction in cell viability after 72 hrs by alamar blue assay. In kind it is cell-based. The gist of the method:
(§1)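 H9c2 or J774 cells (1 x 10^4/well) in DMEM/10% FBS preincubated 24 h, then exposed 72 h to six concentrations (0.41 to 100 µM) in triplicate, DMSO under 1%. Viability by AlamarBlue, read after 6 h at 570/600 nm; CC50 from three independent experiments; gentian violet positive control.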
For orientation: Resazurin is reduced to fluorescent resorufin, in cell work by metabolically active cells.

For series [4], the target named is Cruzipain (Trypanosoma cruzi) (UniProt P25779). The series can be described thus: Inhibition of recombinant Trypanosoma cruzi cruzain at 10 uM preincubated for 10 mins followed by Z-FR-AMC substrate addition measured for 5 mins at 12 secs time interval by […] relative to control. The procedure, abridged: (§2)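 Cruzain 0.5 nM in 0.1 M sodium acetate pH 5.5, 1 mM beta-mercaptoethanol, 0.01% Triton X-100, 25 °C; 10 min preincubation, then Z-FR-AMC 2.5 µM (Km 1 µM). Fluorescence (ex 340, em 440) read continuously 5 min; initial rates versus DMSO control. Screens at 10 µM, two independent runs in triplicate; IC50 from at least seven concentrations, four-parameter fit, at least two curves.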

The nature of series [5]: Cytotoxicity against mouse J774 cells assessed as reduction in cell viability after 72 hrs by alamar blue assay. Type of series: cell-based. The procedure, abridged:
as §1

In the next series the target is Cruzipain (Trypanosoma cruzi, UniProt P25779). The series can be described thus: Inhibition of recombinant Trypanosoma cruzi cruzain preincubated for 10 mins followed by Z-FR-AMC substrate addition measured for 5 mins at 12 secs time interval by flow cytometry relative to control. The procedure, abridged:
as §2

Series [6] relates to Trypanosoma cruzi. The series can be described thus: Antitrypanosomal activity against Trypanosoma cruzi Y trypomastigotes infected in mouse J774 cells measured after […] by contrast phase microscopic method. In kind it is functional, organism-based.
The nature of series [7]: Cytotoxicity against mouse J774 cells. Type of series: cell-based. The procedure, abridged: as §1

The source of these data is ChEMBL document CHEMBL4138128, “Structural design, synthesis and pharmacological evaluation of thiazoles against Trypanosoma cruzi” (Eur J Med Chem, 2017).

Usually IC50 stands for the midpoint of a concentration-inhibition curve. The term CC50 denotes the concentration that lowers cell viability or growth by half. Usually inhibition stands for the relative decrease from the control value, in per cent.

Cruzipain (Trypanosoma cruzi), sequence (P25779 123-467 limits assumed): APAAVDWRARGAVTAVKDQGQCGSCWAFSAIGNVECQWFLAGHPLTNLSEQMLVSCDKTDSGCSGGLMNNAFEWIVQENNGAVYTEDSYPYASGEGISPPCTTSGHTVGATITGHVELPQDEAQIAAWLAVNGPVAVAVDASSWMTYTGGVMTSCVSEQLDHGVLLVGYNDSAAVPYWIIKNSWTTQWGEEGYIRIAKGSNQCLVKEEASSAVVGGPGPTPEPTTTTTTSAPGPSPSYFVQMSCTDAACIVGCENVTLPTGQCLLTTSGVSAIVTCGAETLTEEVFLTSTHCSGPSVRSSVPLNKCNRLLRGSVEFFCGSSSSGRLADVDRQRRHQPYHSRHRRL
Cruzipain, sequence (P25779 whole entry): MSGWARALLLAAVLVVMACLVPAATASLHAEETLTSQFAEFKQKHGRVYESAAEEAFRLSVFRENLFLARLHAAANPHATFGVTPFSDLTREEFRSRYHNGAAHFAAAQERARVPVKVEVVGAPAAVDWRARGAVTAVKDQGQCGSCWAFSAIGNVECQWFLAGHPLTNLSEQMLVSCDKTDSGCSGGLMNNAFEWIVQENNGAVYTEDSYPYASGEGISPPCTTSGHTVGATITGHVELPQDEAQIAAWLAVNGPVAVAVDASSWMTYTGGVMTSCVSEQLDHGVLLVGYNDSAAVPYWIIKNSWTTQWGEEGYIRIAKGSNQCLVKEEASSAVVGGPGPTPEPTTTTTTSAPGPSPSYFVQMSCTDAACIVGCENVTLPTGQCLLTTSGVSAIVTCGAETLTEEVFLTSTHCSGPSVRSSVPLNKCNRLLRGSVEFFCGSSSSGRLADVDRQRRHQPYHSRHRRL

Turning to `C/C(=N\Nc1nc(-c2ccc(C)cc2)cs1)c1ccc(Cl)c(Cl)c1`, the IC50 in the series with Trypanosoma cruzi [1] was 47.7 µM. Also, the solubility result in series [2] is reported as “Soluble”. Moreover, the CC50 at 72 h in series [3] and in series [5] was > 50 µM throughout. For the same compound, in series [4], the inhibition is 75%.

Regarding `C/C(=N\N=c1\scc(-c2ccccc2)n1C)c1ccc(Cl)c(Cl)c1`, the IC50 with Trypanosoma cruzi [1] is > 50 µM. In addition, in series [2], the solubility result is recorded as “Soluble”. The CC50 at 72 h in series [3] and in series [5] was > 50 µM each time. Moreover, in series [4], the inhibition is 12%.

Consider `C/C(=N\Nc1nc(-c2ccc(Cl)cc2Cl)cs1)c1ccc(Cl)c(Cl)c1`, for which the IC50 with Trypanosoma cruzi [1] is > 50 µM. The solubility entry in series [2] is on record as “Soluble”. Also, the cytotoxic concentration (CC50) at 72 h in series [3] and in series [5] was > 50 µM in each case. Further, the inhibition in series [4] was found to be 35%.

Consider `C/C(=N\Nc1nc(C)cs1)c1ccc(Cl)c(Cl)c1`, for which the IC50 with Trypanosoma cruzi [1] came out at 17.1 µM; on Cruzipain it was 0.6 µM. Further, the solubility entry in series [2] was “Soluble”. Also, the CC50 at 72 h turned out to be 26.1 µM in series [3] and 33.7 µM in series [5]. Moreover, in series [4], the inhibition is 97%.

As for `C/C(=N\Nc1nc(-c2ccc(Br)cc2)cs1)c1ccc(Cl)c(Cl)c1`, the IC50 with Trypanosoma cruzi [1] is > 50 µM. In addition, the solubility entry in series [2] was “Soluble”. The CC50 at 72 h in series [3] and in series [5] was > 50 µM in each case. The inhibition in series [4] amounted to 43%.

On to `C/C(=N\Nc1nc(-c2ccc(Cl)c(Cl)c2)cs1)c1ccc(Cl)c(Cl)c1`, for which the IC50 in the series with Trypanosoma cruzi [1] was > 50 µM. Moreover, the solubility entry in series [2] is listed as “Soluble”. In addition, the half-maximal cytotoxic concentration (CC50) at 72 h in series [3] and in series [5] was > 50 µM in each case.

Take `C/C(=N\N=C(\N)S)c1ccc(Cl)c(Cl)c1`: in the series with Trypanosoma cruzi [6], the IC50 came out at 7.1 µM. In addition, the 50% cytotoxic concentration (CC50) in series [7] was > 100 µM.

With `C/C(=N\N=c1\scc(-c2ccccc2)n1-c1ccccc1)c1ccc(Cl)c(Cl)c1`, the IC50 with Trypanosoma cruzi [1] was > 50 µM. Moreover, the solubility result in series [2] is “Soluble”. For the same compound, the CC50 at 72 h in series [3] and in series [5] was > 50 µM throughout. For the same compound, the inhibition in series [4] stood at 31%.

Take `C/C(=N\Nc1nc(-c2ccc(Cl)cc2)cs1)c1ccc(Cl)c(Cl)c1`: the IC50 in the series on Trypanosoma cruzi [1] was > 50 µM. Moreover, the solubility entry in series [2] was “Soluble”. Also, the CC50 at 72 h in series [3] and in series [5] was > 50 µM throughout. Moreover, the inhibition in series [4] stood at 31%.

In the case of `C/C(=N\Nc1nc(-c2ccc(-c3ccccc3)cc2)cs1)c1ccc(Cl)c(Cl)c1`, the half-maximal inhibitory concentration (IC50) in the series on Trypanosoma cruzi [1] is > 50 µM. Besides, the solubility entry in series [2] is on record as “Soluble”. For the same compound, the CC50 at 72 h in series [3] and in series [5] was > 50 µM each time. For the same compound, the inhibition in series [4] worked out at 44%.

Consider `C/C(=N\Nc1nc(-c2ccccc2)cs1)c1ccc(Cl)c(Cl)c1`, for which, in the series with Trypanosoma cruzi [1], the IC50 was > 50 µM. Also, in series [2], the solubility entry was “Soluble”. In addition, the CC50 at 72 h in series [3] and in series [5] was > 50 µM throughout. In series [4], the inhibition was found to be 59%.

With `C/C(=N\Nc1nc(-c2ccc(F)cc2)cs1)c1ccc(Cl)c(Cl)c1`, the IC50 in the series with Trypanosoma cruzi [1] was > 50 µM. Besides, the solubility entry in series [2] is listed as “Soluble”. The CC50 at 72 h in series [3] and in series [5] was > 50 µM throughout. Also, the inhibition in series [4] was 32%.

Turning to `C/C(=N\Nc1nc(-c2ccccc2)c(C)s1)c1ccc(Cl)c(Cl)c1`, the IC50 with Trypanosoma cruzi [1] is 17.8 µM. Moreover, in series [2], the solubility entry is “Soluble”. In addition, the CC50 at 72 h in series [3] and in series [5] was > 50 µM throughout. Besides, in series [4], the inhibition was 76%.

With `CN(C)c1ccc(C(=C2C=CC(=[N+](C)C)C=C2)c2ccc(N(C)C)cc2)cc1` [GENTIAN VIOLET], the half-maximal cytotoxic concentration (CC50) at 72 h in series [3] stood at 1.5 µM.

Turning to `C/C(=N\Nc1nc(-c2ccc(Br)cc2)c(C)s1)c1ccc(Cl)c(Cl)c1`, the IC50 in the series on Trypanosoma cruzi [1] stood at 19.1 µM. In addition, the solubility entry in series [2] was “Soluble”. Also, the CC50 at 72 h in series [3] and in series [5] was > 50 µM in each case. Moreover, the inhibition in series [4] came out at 74%.

As for `C/C(=N\Nc1nc(-c2cccc([N+](=O)[O-])c2)cs1)c1ccc(Cl)c(Cl)c1`, the half-maximal inhibitory concentration (IC50) in the series with Trypanosoma cruzi [1] is > 50 µM. Moreover, the solubility result in series [2] is given as “Soluble”. Moreover, the CC50 at 72 h in series [3] and in series [5] was > 50 µM in each case.

In the case of `C/C(=N\Nc1nc(-c2ccncc2)cs1)c1ccc(Cl)c(Cl)c1`, the half-inhibitory concentration (IC50) in the series with Trypanosoma cruzi [1] came out at 16.8 µM. In addition, the solubility result in series [2] is “Soluble”. In addition, the CC50 at 72 h in series [3] came to 41.9 µM; in series [5], 39.8 µM. Besides, in series [4], the inhibition stood at 32%.

As to `C/C(=N\Nc1nc(-c2ccc3ccccc3c2)cs1)c1ccc(Cl)c(Cl)c1`, in the series on Trypanosoma cruzi [1], the IC50 is > 50 µM. The solubility result in series [2] is recorded as “Soluble”. For the same compound, the CC50 at 72 h in series [3] and in series [5] was > 50 µM throughout. Besides, the inhibition in series [4] is 44%.

Turning to `COc1ccc(-c2csc(N/N=C(\C)c3ccc(Cl)c(Cl)c3)n2)cc1`, the IC50 in the series on Trypanosoma cruzi [1] was determined as 17.1 µM. Besides, the solubility result in series [2] is listed as “Soluble”. Moreover, the CC50 at 72 h in series [3] and in series [5] was > 50 µM throughout. Moreover, in series [4], the inhibition turned out to be 41%.

Turning to `C/C(=N\Nc1nc(-c2ccc(Cl)c(Cl)c2Cl)cs1)c1ccc(Cl)c(Cl)c1`, in the series on Trypanosoma cruzi [1], the IC50 was determined as 6 µM. For the same compound, the solubility result in series [2] is recorded as “Soluble”. The CC50 at 72 h in series [3] was 17 µM; in series [5], 21.3 µM. Besides, the inhibition in series [4] stood at 38%.

Consider `C/C(=N\Nc1nc(-c2ccc([N+](=O)[O-])cc2)cs1)c1ccc(Cl)c(Cl)c1`, for which the IC50 with Trypanosoma cruzi [1] was > 50 µM. For the same compound, in series [2], the solubility entry is “Soluble”. In addition, the CC50 at 72 h in series [3] and in series [5] was > 50 µM throughout.

Turning to `C/C(=N\Nc1nc(C)c(C)s1)c1ccc(Cl)c(Cl)c1`, the IC50 in the series on Trypanosoma cruzi [1] turned out to be 10.5 µM; on Cruzipain, 9 µM. Moreover, the solubility entry in series [2] is on record as “Soluble”. The CC50 at 72 h is > 50 µM in series [3] and 41.8 µM in series [5]. In series [4], the inhibition was determined as 84%.

Turning to `C/C(=N\Nc1nc(CCl)cs1)c1ccc(Cl)c(Cl)c1`, in the series on Trypanosoma cruzi [1], the IC50 was > 50 µM. Besides, the solubility entry in series [2] is “Soluble”. Further, the CC50 at 72 h in series [3] and in series [5] was > 50 µM throughout. The inhibition in series [4] worked out at 50%.
